Compound activity as filed in PubChem BioAssay.
Shown are actives, neighbours in structure and some others; about 1.6% of the full set was active somewhere.
NOD2 RIPK2 PPI: NOD2-RIPK2 protein interaction inhibition. O43353. CHO BLA complementation NOD2-RIPK2, CCF4 ratio. inhibition, % at 4.98 µM. actives 0.38% (n = 360,000); in the data active = inhibition above about 21%;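 note: 0% = vehicle only and 100% = reference blocker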
SR-BI DiI inh: blocks mouse SR-BI lipid uptake from DiI-HDL. Q61009. ldlA[mSR-BI] CHO cells, DiI-HDL uptake fluorescence, 3 h. inhibition, % at 12.5 µM. actives 0.96% (n = 320,000);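 active = mean replicate inhibition of at least 70% and a set share of replicates each scoring 70 or more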;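 note: 0% = median of neutral control wells and 100% = median of positive control wells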
Target sequence (Q61009 whole entry, looked up): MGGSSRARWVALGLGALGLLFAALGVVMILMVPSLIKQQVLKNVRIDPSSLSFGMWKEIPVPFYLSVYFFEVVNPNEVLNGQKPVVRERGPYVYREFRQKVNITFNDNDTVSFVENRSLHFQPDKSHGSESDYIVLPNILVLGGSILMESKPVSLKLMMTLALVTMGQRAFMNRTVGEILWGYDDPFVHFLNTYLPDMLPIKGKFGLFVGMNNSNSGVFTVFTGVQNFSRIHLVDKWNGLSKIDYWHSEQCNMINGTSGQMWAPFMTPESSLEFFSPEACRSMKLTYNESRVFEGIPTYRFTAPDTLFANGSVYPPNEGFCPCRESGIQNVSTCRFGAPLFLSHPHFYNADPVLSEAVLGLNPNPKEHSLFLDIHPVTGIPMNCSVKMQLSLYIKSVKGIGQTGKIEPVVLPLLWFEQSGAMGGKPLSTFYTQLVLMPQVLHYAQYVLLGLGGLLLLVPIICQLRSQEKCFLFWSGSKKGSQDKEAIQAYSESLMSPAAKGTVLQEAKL
TLR4 MyD88 comp: TLR4-MyD88 interaction inhibition in cells; O00206+Q99836; HeLa CL3-4 TLR4/MyD88 BLA complementation, FRET ratio; inhibition, % at 8.4 µM; actives 0.18% (n = 200,000); AID 861; in the data active = inhibition above about 25%;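 note: 0% = vehicle and 100% = reference inhibitor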
Lipid droplet: hepatic lipid droplet formation modulation. AML12 mouse hepatocytes, oleate lipid droplets, BODIPY imaging. inhibition, % at 6.5 µM. actives 0.4% (n = 240,000);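 active = lipid droplet intensity inhibited by at least 50%, with more than 500 cells counted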
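Material – AML12 mouse liver cells · Also added – oleate loading, 100 µM · Compound dosing – 6.5 µM single-point dosing · Times – overnight treatment with compound plus oleate · Measured by – fluorescence imaging, 20x objective, two fields per well · Read-out – percent inhibition of filter-corrected integrated lipid droplet intensity per well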
SR-BI uptake up: activators of SR-BI mediated HDL lipid uptake | CHO ldlA[mSR-BI] cells, DiI-HDL uptake fluorescence, 3 h; 100 = double the neutral-control signal | AID 504775 | activation, % at 12.5 µM | actives 0.096% (n = 320,000);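 active = mean replicate activation of at least 60% and every replicate at or above 60%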;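 note: 0% = median plate neutral-control signal and 100% = twice that signal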
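Assay system: LDL receptor-deficient CHO ldlA cells overexpressing murine SR-BI / Medium: BSA-supplemented, HEPES-buffered Ham's F12, pH 7.4 / Probe or stimulus: DiI-labelled HDL at 10 µg/mL final / Timing: compound with DiI-HDL co-incubation, 3 h at 37 °C / Technique: bottom-read cell fluorescence after medium removal, ex 550/em 595 nm / Measure: HDL uptake via cellular fluorescence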
TLR9-MyD88 block: blocks human TLR9 binding to MyD88. Q9NR96+Q99836. CHO BLA complementation TLR9-MyD88, CCF4 FRET ratio. inhibition, % at 4.98 µM. actives 0.21% (n = 340,000). AID 504734;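 active = inhibition above the mean over all tested compounds plus 3 SD, cut at about 21% in these data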;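 note: 0% = DMSO only wells and 100% = clavulanate BLA inhibitor control wells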
* hit, by the source's call; x = no result given.

SMILES	NOD2 RIPK2 PPI	SR-BI DiI inh	TLR4 MyD88 comp	Lipid droplet	SR-BI uptake up	TLR9-MyD88 block
O=C1CCC(C(=O)N2CCCCCC2)CN1Cc1cccc(C(F)(F)F)c1 (stereo unspecified)	-15.7	-12.2	x	-1.3	12.2	-6.5
C=CCn1c(N(C)C)nc2c1c(=O)[nH]c(=O)n2C	-19.1	1.9	x	14.3	-1.9	5.8
COc1ccc(/C=N/n2cncn2)cc1Cn1cc([N+](=O)[O-])cn1	-2.3	x	x	2.5	x	x
COc1ccc(Cl)cc1-c1cc(C(=O)N[C@H](C)c2ccccc2)[nH]n1	-4.2	x	x	x	x	x
N#Cc1cc2c(nc1SCC(=O)Nc1sc3c(c1C#N)CCC3)CCCC2	5.8	57.6	1.6	x	-57.6	5.4
Cc1ccc(-n2ncc3c2ncn2c(C)nnc32)cc1C	-16.7	31.9	-4.5	x	-31.9	6.2
Cc1ccc(O)c(CCc2ccc(O)cc2)n1	4.7	-4.0	-8.2	5.6	4.0	2.5
CCOC(=O)N1CCc2cc(OC)c(OC)c3c2c1cc1cc(OC)c(OC)cc13	2.4	86.3*	x	x	-86.3	-5.6
O=C(O)Cc1sc(NCc2ccco2)nc1-c1ccccc1	-2.6	x	x	-4.7	x	-16.9
CCOc1ccccc1/C=N/NC(=O)c1ccc(Cn2cc([N+](=O)[O-])cn2)o1	-2.8	86.7*	-3.1	-14.7	-86.7	0.0
O=C(N/N=C/c1cccc([N+](=O)[O-])c1)c1ccc(COc2ccccc2-c2ccccc2)cc1	11.2	74.2*	2.4	-1.7	-74.2	-2.3
Cn1nc(C(F)(F)F)c(-c2cccc(C(F)(F)F)c2)c1NC(=O)c1ccco1	-9.3	-21.5	x	21.0	21.5	-0.9
COc1ccc(NC(=O)c2ccc(Cl)nc2)cc1S(=O)(=O)N1CCCCC1	-6.0	75.0*	15.2	-1.5	-75.0	-6.7
COc1ccc(/C=N/Nc2ncc(-c3ccccc3)cn2)c(OC)c1	-4.5	22.9	-4.5	-6.4	-22.9	-2.9
O=C(NC(=S)Nc1ccccn1)c1ccccc1	-1.6	4.5	x	60.9*	-4.5	10.5
C=C(C)CCC(C)N1CCC(n2nccc2NC(=O)CCCc2ccccc2)CC1 (stereo unspecified)	6.9	-11.7	x	-0.3	11.7	1.5
COc1ccc(NC(=O)c2cccc(N3C(=O)C4C5C=CC(C5)C4C3=O)c2)cc1Cl (stereo unspecified)	-4.4	8.8	x	11.1	-8.8	-2.8
COc1cc(OC)cc(-c2c(-c3ccc(F)cc3)c3cc(-c4ccc5[nH]ccc5c4)ccc3n2C)c1	-2.1	87.6*	x	x	-87.6	-2.3
CCCCCCCCCCn1c2c(c(=N)c3c1CCC3)CCC2	16.9	-3.8	9.9	x	3.8	-12.1
CC1CCN(C(=O)C(C)Sc2nc(-c3ccccc3)cc(C(F)(F)F)n2)CC1 (stereo unspecified)	2.4	86.9*	-3.6	-10.0	-86.9	-2.5
CCOc1ccccc1/C=N/NC(=O)CNC(=O)c1cccs1	8.9	26.4	0.3	11.7	-26.4	-8.6
O=C(Nc1ccc([N+](=O)[O-])cn1)c1ccc(Br)o1	-7.4	-24.8	-10.8	-5.2	24.8	-17.2
COc1cc(C)ccc1S(=O)(=O)NC(=O)Cn1nnc(COc2ccc3c(c2)CCCC3)c1C	1.3	x	x	x	x	x
CCOc1ccccc1-c1c2cc(O)c(=O)cc-2oc2cc(O)c(O)cc12	12.7	72.9*	0.6	-5.2	-72.9	16.1
COc1cc(OC)c(C(=O)Nc2cc(Cl)ccc2-n2cncn2)cc1OC	-7.5	80.9*	x	x	-80.9	0.1
SMILES	NOD2 RIPK2 PPI	SR-BI DiI inh	TLR4 MyD88 comp	Lipid droplet	SR-BI uptake up	TLR9-MyD88 block
O=C(CSc1nc(-c2ccc(F)cc2)cc(C(F)(F)F)n1)NCCN1CCOCC1	1.2	73.0*	-3.1	x	-73.0	-3.2
CNc1sc(C(=O)c2cccs2)c(N)c1-c1nc2ccccc2s1	-4.3	95.2*	-9.3	x	-95.2	-2.2
COc1ccc(CN2CCNC(=O)C2CC(=O)NCC2CCOCC2)cc1C (stereo unspecified)	-5.7	7.8	x	9.6	-7.8	-8.9
COC(=O)c1cc2n(n1)CCN(Cc1ccc(OC)cc1)C2=O	-6.1	-17.5	-5.6	x	17.5	4.0
O=C(/C(=C/O)N=Nc1ccccc1)c1ccc(Cl)cc1	-4.8	5.4	-11.1	22.6	-5.4	4.3
CCCN1CCCc2ccccc21	-6.2	9.2	8.3	6.3	-9.2	-4.4
COc1cccc(NC(=O)Cc2csc(NC(=O)Nc3ccccc3OC)n2)c1	-5.5	53.1	x	x	-53.1	-2.0
CCN(CC)CCCNC(=O)C(C)Sc1nc(-c2ccccc2)cc(C(F)(F)F)n1 (stereo unspecified)	0.6	38.5	x	-0.7	-38.5	-0.3
CC(C)CN(C(=O)C(C)N1C(=O)c2ccccc2C1=O)c1c(N)n(Cc2ccccc2)c(=O)[nH]c1=O (stereo unspecified)	-4.1	-23.1	x	x	23.1	-0.1
O=C(COC(=O)c1cc([N+](=O)[O-])ccc1N1CCOCC1)Nc1cc(F)ccc1F	-7.1	85.0*	x	x	-85.0	5.1
NC(=O)c1nsnc1-c1ccccc1O	-7.4	-2.8	-4.2	-21.7	2.8	-1.4
CCn1c(C)nc2cc(C(=O)N/N=C(\C)c3ccc(OC)cc3O)ccc21	-6.9	88.3*	15.3	-2.9	-88.3	8.5
CC(=O)N1CCc2ccccc2C1CC(=O)O (stereo unspecified)	-2.3	-10.8	-7.1	-0.3	10.8	10.9
COc1ccc(C)cc1NC(=O)CCCNC(=O)Cn1cnc2sc(C)c(C)c2c1=O	4.7	78.4*	x	23.4	-78.4	-4.2
COc1cccc(OC)c1C(=O)NNC(=O)c1cccc(COc2ccc3c(c2)CCC3)c1	-2.2	75.6*	-13.1	x	-75.6	-3.4
CCN1CCN(Cc2ccc(NC(=O)c3ccc(C)c(NC(=O)c4cncc(-c5cccs5)c4)c3)cc2C(F)(F)F)CC1	29.3*	34.6	x	x	-34.6	7.0
CC(=O)Nc1ccc(NC(=O)Nc2ccc3c(c2)N(C)C(=O)CS3)cc1	-9.8	1.3	-13.1	-12.1	-1.3	2.8
CC1(c2nnc(-c3cccc(Cl)c3)o2)CC(c2ccc(OC(F)(F)F)cc2)=NO1 (stereo unspecified)	0.6	-26.4	x	-2.4	26.4	-3.9
COc1ccc(C(=O)c2cc([N+](=O)[O-])ccc2N2CCCC2)cc1	-8.9	70.4*	-11.8	1.2	-70.4	9.0
